Data from ChEMBL document CHEMBL4819011, “Structure-based discovery of 1H-indole-2-carboxamide derivatives as potent ASK1 inhibitors for potential treatment of ulcerative colitis” (Eur J Med Chem, 2021).

Target: T1, Mitogen-activated protein kinase kinase kinase 5 (Homo sapiens, UniProt Q99683)
T1 sequence (Q99683 whole entry): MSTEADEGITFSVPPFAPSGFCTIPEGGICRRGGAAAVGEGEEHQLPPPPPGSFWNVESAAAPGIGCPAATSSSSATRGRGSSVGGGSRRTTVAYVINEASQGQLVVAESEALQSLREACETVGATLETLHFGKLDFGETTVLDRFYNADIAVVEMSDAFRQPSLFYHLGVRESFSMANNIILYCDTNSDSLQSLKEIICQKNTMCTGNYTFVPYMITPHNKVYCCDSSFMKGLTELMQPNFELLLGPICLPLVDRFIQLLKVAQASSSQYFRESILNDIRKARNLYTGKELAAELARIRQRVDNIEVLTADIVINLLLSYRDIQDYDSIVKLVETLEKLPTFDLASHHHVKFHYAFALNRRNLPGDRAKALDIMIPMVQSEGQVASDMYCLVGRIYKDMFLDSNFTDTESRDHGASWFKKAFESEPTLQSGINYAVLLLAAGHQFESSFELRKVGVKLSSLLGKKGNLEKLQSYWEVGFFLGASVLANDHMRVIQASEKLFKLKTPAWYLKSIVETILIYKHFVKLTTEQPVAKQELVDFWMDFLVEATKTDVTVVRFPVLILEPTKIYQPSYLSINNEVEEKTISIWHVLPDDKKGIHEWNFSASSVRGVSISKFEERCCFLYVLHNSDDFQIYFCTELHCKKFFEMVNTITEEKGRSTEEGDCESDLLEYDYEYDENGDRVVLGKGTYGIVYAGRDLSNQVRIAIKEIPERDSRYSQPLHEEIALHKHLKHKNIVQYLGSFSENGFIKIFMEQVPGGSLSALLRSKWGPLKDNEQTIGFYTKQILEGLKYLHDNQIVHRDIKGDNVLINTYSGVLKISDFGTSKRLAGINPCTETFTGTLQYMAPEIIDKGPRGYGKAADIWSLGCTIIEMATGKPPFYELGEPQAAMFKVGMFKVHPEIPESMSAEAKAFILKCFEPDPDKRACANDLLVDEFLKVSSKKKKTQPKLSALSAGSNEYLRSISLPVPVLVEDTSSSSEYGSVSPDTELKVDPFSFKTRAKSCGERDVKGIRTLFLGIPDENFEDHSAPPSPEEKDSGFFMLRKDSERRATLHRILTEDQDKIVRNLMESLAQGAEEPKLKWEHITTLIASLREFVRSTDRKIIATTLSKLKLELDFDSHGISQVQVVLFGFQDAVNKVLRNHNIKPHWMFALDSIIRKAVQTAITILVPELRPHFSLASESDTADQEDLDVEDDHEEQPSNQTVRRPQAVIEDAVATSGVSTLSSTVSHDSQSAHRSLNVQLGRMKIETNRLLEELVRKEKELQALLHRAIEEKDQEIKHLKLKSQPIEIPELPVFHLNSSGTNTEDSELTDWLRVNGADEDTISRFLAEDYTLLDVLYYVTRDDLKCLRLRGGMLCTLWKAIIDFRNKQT
Test: Inhibition of N-terminal GST-tagged recombinant human full length ASK1 expressed in baculovirus-infected Sf21 cells using STK-Substrate-3 biotin as substrate in presence of ATP measured after 2 hrs by HTRF assay
Method in brief: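 HTRF assay with full-length recombinant human ASK1 at final 2 nM, in buffer containing 5 mM MgCl₂ and 1 mM DTT, 2% DMSO. Reaction run with STK-Substrate 3-biotin (final 2 µM) and ATP for 2 h at rt. STK S3 antibody-Eu then added and incubated a further 1 h. Read at 340 nm excitation and 665 nm emission. IC50 reported as mean ± SD from two independent experiments.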

Structure (SMILES) | IC50
CC(C)n1cnnc1-c1cccc(NC(=O)c2cc3cccc(-c4cn[nH]c4)c3[nH]2)n1 | 38.9 nM
CC(C)n1cnnc1-c1cccc(NC(=O)c2cc3cccnc3[nH]2)n1 | 125 nM
CC(C)n1cnnc1-c1cccc(NC(=O)c2cc3cccc(Cl)c3[nH]2)n1 | 89.6 nM
CC(C)n1cnnc1-c1cccc(NC(=O)c2cc3ccc(-c4cn[nH]c4)cc3[nH]2)n1 | 37.5 nM
C[C@H](CO)n1cnnc1-c1cccc(NC(=O)c2cc3ccccc3[nH]2)n1 | 65.5 nM
CC(C)n1cnnc1-c1cccc(NC(=O)c2cc3cc(-c4cn[nH]c4)ccc3[nH]2)n1 | 31.6 nM
CC(=O)Nc1cccc2cc(C(=O)Nc3cccc(-c4nncn4C(C)C)n3)[nH]c12 | 240 nM
CC(C)n1cnnc1-c1cccc(NC(=O)c2cc3ccc(-c4cnn(C5CCOCC5)c4)cc3[nH]2)n1 | 73.7 nM
Cc1c(C(=O)Nc2cccc(-n3cnnn3)c2)oc2ccccc12 | 16700 nM
CCOC(C)n1cc(-c2ccc3cc(C(=O)Nc4cccc(-c5nncn5C(C)C)n4)[nH]c3c2)cn1 (stereo not drawn) | 91.1 nM
COc1ccc2cc(C(=O)Nc3cccc(-c4nncn4C(C)C)n3)[nH]c2c1 | 54.3 nM

Next, values leading:

IC50 | Structure (SMILES)
41.4 nM | CC(C)n1cnnc1-c1cccc(NC(=O)c2cc3ccccc3[nH]2)n1
152 nM | CC(C)n1cnnc1-c1cccc(NC(=O)c2cc3ccccc3o2)n1
153 nM | CC(C)n1cnnc1-c1cccc(NC(=O)c2cc3cccc(-c4ccsc4)c3[nH]2)n1
1110 nM | Cc1c(C(=O)Nc2cccc(-c3nncn3C(C)C)n2)oc2ccccc12
23.1 nM | CC(C)n1cnnc1-c1cccc(NC(=O)c2cc3cccc(-c4ccncc4)c3[nH]2)n1
506 nM | CC(C)n1cnnc1-c1cccc(NC(=O)c2nc3ccccc3s2)n1
19.6 nM | CC(C)n1cnnc1-c1cccc(NC(=O)c2cc3c(-c4cnn(C)c4)cccc3[nH]2)n1
743 nM | CC(C)n1cnnc1-c1cccc(NC(=O)c2cc3ccccc3n2C)n1
68.5 nM | CC(C)n1cnnc1-c1cccc(NC(=O)c2cc3ccc(-c4cccnc4)cc3[nH]2)n1
88.2 nM | Cc1c(C(=O)Nc2cccc(-c3nncn3C(C)C)n2)[nH]c2ccccc12
143 nM | CC(C)n1cnnc1-c1cccc(NC(=O)c2[nH]c3ccccc3c2-c2ccoc2)n1

Target: T1, Mitogen-activated protein kinase kinase kinase 5
Test: Inhibition of ASK1 (unknown origin)

Structure (SMILES) | IC50
Cc1cc(F)c(C(=O)Nc2cccc(-c3nncn3[C@@H](C)C(F)(F)F)n2)cc1-n1cnc(C2CC2)c1 | 4.3 nM
